Experiments:
[1] = tested on: DU-145; test: Cytotoxicity against human DU145 cells assessed as reduction in cell viability incubated for 2 hrs under normoxic condition followed by washed with fresh media incubated for 3 days by alamar blue assay; format: functional, cell-based
In short: (§1)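 Cells exposed to the mustards across a concentration range for 2 h under hypoxia (N2) or normoxia (air), then washed and incubated 3 days under normoxia. Viability was read with alamarBlue, and IC50 is reported as mean ± SEM.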

[2] = tested on: PC-3; test: Cytotoxicity against human PC-3 cells assessed as reduction in cell viability incubated for 2 hrs under normoxic condition followed by washed with fresh media incubated for 3 days by alamar blue assay; format: functional, cell-based; in short: as §1
[3] = Selectivity index, ratio of IC50 for human PC-3 cells under normoxic condition to IC50 human PC-3 cells under hypoxia condition incubated for 2 hrs followed by washed with fresh media incubated for 3 days by alamar blue assay; format: functional
In short: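 PC-3 hypoxia selectivity is the IC50 in air divided by the IC50 under N2. Both come from the 2 h exposure, wash, 3-day normoxic incubation and alamarBlue viability readout.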

[4] = tested on: DU-145; test: Cytotoxicity against human DU145 cells assessed as reduction in cell viability incubated for 2 hrs under hypoxic condition followed washed with fresh media incubated for 3 days by alamar blue assay; format: functional, cell-based; in short: as §1
[5] = Lipophilicity, logD of compound at pH 7.4 by microscale shake flask method; format: physicochemical; settings: buffer
In short: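 Distribution coefficient measured at pH 7.4 and reported as mean ± SEM from two or more independent experiments, each in triplicate.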

[6] = tested on: PC-3; test: Cytotoxicity against human PC-3 cells assessed as reduction in cell viability incubated for 2 hrs under hypoxic condition followed by washed with fresh media incubated for 3 days by alamar blue assay; format: functional, cell-based; in short: as §1
[7] = tested on: PC-3; test: Cytotoxicity against human PC-3 cells assessed as reduction in cell viability preincubated for 4 hrs in hypoxia and further incubated for 5 days in fresh medium by SRB assay; format: functional, cell-based

Row | Structure (SMILES) | IC50 [1] [µM] | IC50 [2] [µM] | Ratio IC50 [3] | IC50 [4] [µM] | logD [5] | IC50 [6] [µM] | IC50 [7] [µM]
1 | O=C(O)CCNC(=O)c1cc([N+](=O)[O-])cc([N+](=O)[O-])c1N(CCBr)CCOS(=O)(=O)C(F)(F)F | 480 | 350 | 3.9 | 68 | 0.15 | 90 | 
2 | Cc1ccc(S(=O)(=O)OCCN(CCBr)c2c(C(=O)NCCO)cc([N+](=O)[O-])cc2[N+](=O)[O-])cc1 | 108 | 146 | 3.9 | 28 | 0.95 | 37 | 
3 | CS(=O)(=O)OCCN(CCBr)c1c(C(=O)NCCC(=O)O)cc([N+](=O)[O-])cc1[N+](=O)[O-] | 326 | 417 | 10 | 56 | -0.71 | 41 | 
4 | O=C(O)CCNC(=O)c1cc([N+](=O)[O-])cc([N+](=O)[O-])c1N(CCBr)CCBr | 413 | 490 | 6.5 | 47 | 0.42 | 75 | 
5 | O=C(NCCO)c1cc([N+](=O)[O-])cc([N+](=O)[O-])c1N(CCBr)CCBr | 177 | 193 | 7.4 | 80 | 1.7 | 26 | 
6 | O=C(NCCO)c1cc([N+](=O)[O-])cc([N+](=O)[O-])c1N(CCBr)CCOS(=O)(=O)C(F)(F)F | 470 | 245 | 5.8 | 51 | 0.33 | 42 | 
7 | Cc1ccc(S(=O)(=O)OCCN(CCBr)c2c(C(=O)NCCC(=O)O)cc([N+](=O)[O-])cc2[N+](=O)[O-])cc1 | 363 | 460 | 11 | 54 | 1.03 | 42 | 
8 | CS(=O)(=O)OCCN(CCBr)c1c(C(=O)NCCO)cc([N+](=O)[O-])cc1[N+](=O)[O-] | 210 | 320 | 6.7 | 78 | 0.8 | 48 | 7.3

Source: ChEMBL document CHEMBL4673308, “Synthesis and evaluation of new dinitrobenzamide mustards in human prostate cancer” (Bioorg Med Chem Lett, 2021)
